Test results taken from publication PMC7693203 (Epilepsia, 2020).
Read-outs that look alike come from different tables or passages of the source. Marks after values point to notes of the source that are not given here.

Columns and labels:
[1] = Other safety parameters for all six trials; type: in vivo, human; conditions: result in words
Summary of the method: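 Safety was assessed in open-label, fixed-sequence phase 1 trials in healthy volunteers and in randomized, double-blind, placebo-controlled phase 2 trials in epilepsy patients. Assessments covered treatment-emergent adverse events, clinical laboratory evaluations, vital signs, 12-lead ECGs, physical examinations and the C-SSRS questionnaire. The safety population comprised subjects given at least one dose. In CYP3A4 trials, volunteers also needed at least one postdose assessment.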

CYP3A4/2C19 [2] = conditions: result in words
CYP3A4 [3] = molecular target: T1, CYP3A4 (Homo sapiens, UniProt P08684); conditions: result in words
CYP2C19 [4] = molecular target: T2, CYP2C19 (Homo sapiens, UniProt P33261)
[5] = not given; remark: listed apart in the source
[6] = not given; remark: listed apart in the source
[7] = steady-state CBD, healthy volunteers; result in words; cited from earlier work
[8] = cited from earlier work; for Abdominal pain / Chromaturia / Diarrhea / Fatigue / Flatulence / Headache / Hepatic enzyme increased / Nausea / Somnolence: healthy volunteers
[9] = cited from earlier work
[10] = result in words; cited from earlier work
CYP3A4 [11] = molecular target: T1, CYP3A4; conditions: result in words, cited from earlier work
CYP2C19 [12] = molecular target: T2, CYP2C19; conditions: human liver microsomes; result in words; cited from earlier work
UGT1A9 = conditions: in vitro; result in words; cited from earlier work
UGT2B7 = conditions: in vitro; result in words; cited from earlier work
CYP3A4/2C19 [13] = test: clinical; conditions: human, in vivo, 750 mg
CYP3A4 [14] = molecular target: T1, CYP3A4; test: clinical; conditions: in vivo, 750 mg
CYP2C19 [15] = molecular target: T2, CYP2C19; test: clinical; conditions: in vivo, 750 mg
[16] = trial 17028, healthy volunteers, N = 16
[17] = trial 17074, healthy volunteers, N = 16
[18] = trial 17075, healthy volunteers, N = 32
[19] = trial 1543, healthy volunteers, N = 77
[20] = trial 1543 groups 1 + 2 (DDI CLB), n = 27
[21] = trial 1543 groups 3 + 4 (DDI STP), n = 24
[22] = trial 1543 groups 5 + 6 (DDI VPA), n = 26
[23] = trial 1428, patients with epilepsy, N = 16
[24] = trial 1428, patients with epilepsy, N = 20

T1 sequence (P08684 whole entry): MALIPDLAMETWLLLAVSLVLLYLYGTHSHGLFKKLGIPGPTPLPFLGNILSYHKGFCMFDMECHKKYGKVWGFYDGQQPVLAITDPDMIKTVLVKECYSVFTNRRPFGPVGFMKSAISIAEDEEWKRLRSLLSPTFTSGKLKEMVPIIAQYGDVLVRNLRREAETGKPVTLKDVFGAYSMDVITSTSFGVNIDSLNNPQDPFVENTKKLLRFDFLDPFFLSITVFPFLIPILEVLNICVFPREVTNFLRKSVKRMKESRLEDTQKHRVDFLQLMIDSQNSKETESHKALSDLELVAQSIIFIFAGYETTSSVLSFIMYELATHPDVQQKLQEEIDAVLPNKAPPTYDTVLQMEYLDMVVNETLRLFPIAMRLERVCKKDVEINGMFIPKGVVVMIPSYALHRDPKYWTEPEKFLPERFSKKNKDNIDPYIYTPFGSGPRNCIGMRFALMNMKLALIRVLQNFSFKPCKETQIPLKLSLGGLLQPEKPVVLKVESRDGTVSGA
T2 sequence (P33261 whole entry): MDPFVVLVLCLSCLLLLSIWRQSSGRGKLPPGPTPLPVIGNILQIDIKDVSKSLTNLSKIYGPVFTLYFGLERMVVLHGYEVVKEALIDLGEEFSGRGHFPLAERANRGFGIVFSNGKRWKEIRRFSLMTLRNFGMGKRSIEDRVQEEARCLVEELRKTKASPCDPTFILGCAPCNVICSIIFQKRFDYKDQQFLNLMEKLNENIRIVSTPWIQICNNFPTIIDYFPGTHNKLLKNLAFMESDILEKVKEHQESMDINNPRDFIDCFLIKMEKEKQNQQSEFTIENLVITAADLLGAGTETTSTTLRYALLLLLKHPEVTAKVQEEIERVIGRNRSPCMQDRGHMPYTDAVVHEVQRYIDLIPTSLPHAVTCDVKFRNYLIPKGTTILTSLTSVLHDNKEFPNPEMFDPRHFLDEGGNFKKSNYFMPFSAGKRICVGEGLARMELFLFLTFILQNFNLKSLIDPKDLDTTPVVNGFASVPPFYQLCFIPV

Q: What does the source list for C=C(C)[C@@H]1CCC(C)=C[C@H]1c1c(O)cc(CCCCC)cc1O [CBD, cannabidiol]?
A: instances that met Hy’s law criteria for potential drug‐induced liver injury [1]: no instances; suicidal ideation or behavior by C‐SSRS [1]: No suicidal ideation or behavior; t ½ with concomitant RIF (CYP3A4/2C19 [2]): unaffected; clearance with concomitant ITC (CYP3A4 [3]): unaffected; effect of concomitant steady‐state ITC on exposure (CYP3A4 [3]): did not affect; t ½ with concomitant ITC (CYP3A4 [3]): unaffected; clearance with concomitant FLU (CYP2C19 [4]; result in words): not affected; t ½ with concomitant FLU (CYP2C19 [4]; result in words): not affected; increase in AUCtau with concomitant steady‐state FLU (CYP2C19 [4]; single dose of CBD): 21%; increase in C max with concomitant steady‐state FLU (CYP2C19 [4]; single dose of CBD): 24%; elevation in AST levels observed (trial 17028): four; elevations in alanine aminotransferase levels observed (trial 17028): three; AEs leading to withdrawal [16]: 2 (13) n (%); Abdominal pain [16]: 2 (13) n (%); Chromaturia [16]: 0 (0) n (%); Death [16]: 0 (0) n (%); Diarrhea [16]: 6 (38) n (%); Fatigue [16]: 3 (19) n (%); Flatulence [16]: 0 (0) n (%); Headache [16]: 4 (25) n (%); Hepatic enzyme increased [16]: 4 (25) n (%); Nausea [16]: 2 (13) n (%); Patient with at least 1 AE [16]: 15 (94) n (%); Serious AEs [16]: 0 (0) n (%); Severe AEs [16]: 0 (0) n (%); Somnolence [16]: 5 (31) n (%); healthy volunteers with elevations in transaminase levels reported as AEs (trial 17028, of 16): 25%; healthy volunteers reporting AEs (trial 17028, of 16, CBD as multiple doses): 94%; AEs leading to withdrawal [5, 17]: 0 (0) n (%); Abdominal pain [5, 17]: 0 (0) n (%); Death [5, 17]: 0 (0) n (%); Diarrhea [5, 17]: 3 (19) n (%); Fatigue [5, 17]: 0 (0) n (%); Flatulence [5, 17]: 0 (0) n (%); Headache [5, 17]: 2 (13) n (%); Hepatic enzyme increased [5, 17]: 0 (0) n (%); Nausea [5, 17]: 4 (25) n (%); Patient with at least 1 AE [5, 17]: 16 (100) n (%); Serious AEs [5, 17]: 0 (0) n (%); Severe AEs [5, 17]: 0 (0) n (%); Somnolence [5, 17]: 4 (25) n (%); Chromaturia ([5]; trial 17074, healthy volunteers, N = 16, rifampicin coadministered): 13 (81) n (%); healthy volunteers reporting AEs ([5]; trial 17074, overall, 16 subjects, CBD as two single doses): 100%; healthy volunteers reporting AEs ([5]; trial 17074, after CBD alone, during RIF treatment, or after CBD and RIF, of 16): 44%; elevations in transaminase levels as AEs or laboratory evaluations ([5]; trial 17074, result in words): no reports; AEs leading to withdrawal [6, 18]: 0 (0) n (%); Abdominal pain [6, 18]: 2 (6) n (%); Chromaturia [6, 18]: 0 (0) n (%); Death [6, 18]: 0 (0) n (%); Diarrhea [6, 18]: 3 (9) n (%); Fatigue [6, 18]: 2 (6) n (%); Flatulence [6, 18]: 0 (0) n (%); Headache [6, 18]: 6 (19) n (%); Hepatic enzyme increased [6, 18]: 0 (0) ^c n (%); Nausea [6, 18]: 2 (6) n (%); Patient with at least 1 AE [6, 18]: 20 (63) n (%); Serious AEs [6, 18]: 0 (0) n (%); Severe AEs [6, 18]: 0 (0) n (%); Somnolence [6, 18]: 3 (9) n (%); healthy volunteers reporting AEs ([6]; trial 17075, overall, 32 subjects, CBD as two single doses): 63%; healthy volunteers reporting AEs ([6]; trial 17075 FLU arm, overall, of 16): 44%; healthy volunteers reporting AEs ([6]; trial 17075 ITC arm, overall, of 16): 81%; effect of concomitant STP on exposure [7]: no effect; effect of concomitant VPA on exposure [7]: did not affect; AEs leading to withdrawal [8, 19]: 6 (8) n (%); Death [8, 19]: 0 (0) n (%); Patient with at least 1 AE [8, 19]: 72 (94) n (%); Serious AEs [8, 19]: 0 (0) n (%); Severe AEs [8, 19]: 2 (3) n (%); subjects who experienced an AE of rash ([8]; trial 1543, of 77, early in the trial): 12%; healthy volunteers who experienced an AE ([8]; trial 1543, of 77): 94%; elevations in transaminase levels as AEs or laboratory evaluations ([8]; trial 1543, result in words): no reports; Abdominal pain [8, 20]: 7 (26) n (%); Chromaturia [8, 20]: 0 (0) n (%); Diarrhea [8, 20]: 7 (26) n (%); Fatigue [8, 20]: 14 (52) n (%); Flatulence [8, 20]: 0 (0) n (%); Headache [8, 20]: 13 (48) n (%); Hepatic enzyme increased [8, 20]: 0 (0) n (%); Nausea [8, 20]: 8 (30) n (%); Somnolence [8, 20]: 5 (19) n (%); Abdominal pain [8, 21]: 7 (29) n (%); Chromaturia [8, 21]: 0 (0) n (%); Diarrhea [8, 21]: 13 (54) n (%); Fatigue [8, 21]: 8 (33) n (%); Flatulence [8, 21]: 6 (25) n (%); Headache [8, 21]: 9 (38) n (%); Hepatic enzyme increased [8, 21]: 0 (0) n (%); Nausea [8, 21]: 6 (25) n (%); Somnolence [8, 21]: 8 (33) n (%); Abdominal pain [8, 22]: 7 (27) n (%); Chromaturia [8, 22]: 0 (0) n (%); Diarrhea [8, 22]: 15 (58) n (%); Fatigue [8, 22]: 14 (54) n (%); Flatulence [8, 22]: 1 (4) n (%); Headache [8, 22]: 8 (31) n (%); Hepatic enzyme increased [8, 22]: 0 (0) n (%); Nausea [8, 22]: 8 (31) n (%); Somnolence [8, 22]: 7 (27) n (%); patients with epilepsy reporting AEs ([9]; trial 1428, of 20): 75%; Abdominal pain [9, 23]: 1 (6) n (%); Chromaturia [9, 23]: 0 (0) n (%); Diarrhea [9, 23]: 6 (38) n (%); Fatigue [9, 23]: 1 (6) n (%); Flatulence [9, 23]: 0 (0) n (%); Headache [9, 23]: 1 (6) n (%); Hepatic enzyme increased [9, 23]: 0 (0) ^d n (%); Nausea [9, 23]: 3 (19) n (%); Somnolence [9, 23]: 2 (13) n (%); AEs leading to withdrawal [9, 24]: 1 (5) n (%); Death [9, 24]: 0 (0) n (%); Patient with at least 1 AE [9, 24]: 15 (75) n (%); Serious AEs [9, 24]: 1 (5) n (%); Severe AEs [9, 24]: 1 (5) n (%); PPB when VPA and CBD are combined in vitro [10]: not affected; inhibition of CYP3A4 (CYP3A4 [11]; human liver microsomes): potently inhibits; inhibition of CYP3A4 (CYP3A4 [11]; in vitro data): potent inhibitor; inhibition of CYP2C19 (CYP2C19 [12]): potently inhibits; inhibition of UGT1A9 (UGT1A9): potently inhibits; inhibition of UGT2B7 (UGT2B7): potently inhibits; half-life (CYP3A4/2C19 [13]): 32.5 h; half-life (CYP3A4 [14]): 56.8 h; half-life (CYP2C19 [15]): 51.2 h
